Experimental findings from ChEMBL document CHEMBL4118065, “Design, synthesis and antimycobacterial activity of novel imidazo[1,2-a]pyridine-3-carboxamide derivatives” (Eur J Med Chem, 2017) are described below.

For orientation: MIC90 means the lowest concentration that inhibits either 90% of growth or 90% of the strains tested, depending on the study.

Values after ≈ are worked out from the molar mass of the structure shown.

For test [1], the system named is Mycobacterium tuberculosis. The experiment in a line: Antimycobacterial activity against isoniazid/rifampicin-resistant Mycobacterium tuberculosis MTB11168 after 7 days by microplate Alamar blue assay. It is filed as functional. The note with it: MTB11168, 168 h. Summed up:
(§1)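 MABA against replicating M. tuberculosis. Cells grown to late log phase (70–100 Klett units) in 7H9 broth with 0.2% glycerol, 0.05% Tween 80 and 10% ADC. They were washed in PBS, filtered (8 µm) and frozen. Twofold compound dilutions received 2×10^5 CFU per well at 37 °C. Tween 80 and Alamar blue were added on day 7, then 16–24 h more. Fluorescence read at 530/590 nm. MIC = lowest concentration giving ≥90% fluorescence reduction versus bacterium-only controls.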
On the technique in general: Alamar Blue is a resazurin reagent that responds to reducing activity.

Test [2] has as its system Mycobacterium tuberculosis. The experiment in a line: Antimycobacterial activity against isoniazid/rifampicin-resistant Mycobacterium tuberculosis MTB9160 after 7 days by microplate Alamar blue assay. Type of test: functional. The settings on record: MTB9160, 168 h. Summed up: as §1

On to `Cc1ccc2nc(C)c(C(=O)NCCOc3ccc(Br)cc3)n2c1`, for which the MIC90 in test [1] is under 0.041 µM; in test [2], 0.2 µM (≈ 0.0777 µg/mL).

Turning to `COc1ccc(NCCNC(=O)c2c(C)nc3ccc(C)cn23)cc1`, the MIC90 in test [1] turned out to be 1.47 µM (≈ 0.497 µg/mL); in test [2], 2.64 µM (≈ 0.893 µg/mL).

As to `Cc1ccc2nc(C)c(C(=O)NCCNc3ccc(C(C)(C)C)cc3)n2c1`, the MIC90 in test [1] came out at 1.37 µM (≈ 0.499 µg/mL); in test [2] it was 0.57 µM (≈ 0.208 µg/mL).

In the case of `NNC(=O)c1ccncc1` [ISONIAZID], the MIC90 in test [1] and in test [2] was over 291 µM each time.

As to `CO[C@H]1/C=C/O[C@@]2(C)Oc3c(C)c(O)c4c(O)c(c(/C=N/N5CCN(C)CC5)c(O)c4c3C2=O)NC(=O)/C(C)=C\C=C\[C@H](C)[C@H](O)[C@@H](C)[C@@H](O)[C@@H](C)[C@H](OC(C)=O)[C@@H]1C` [RIFAMPIN], the MIC90 in test [1] and in test [2] was over 57 µM throughout.
